High-throughput results: PubChem BioAssay, several laboratories
S1P4 agonist – activates the human S1P4 receptor; O95977; S1P4-expressing cell line, agonist reporter assay; activation, % at 4.98 µM; 220,000 tested, 0.35% active; AID 1509; in the data active means activation above about 11%;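 further: 0% = DMSO vehicle and 100% = reference agonist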
Target sequence (O95977 whole entry, looked up): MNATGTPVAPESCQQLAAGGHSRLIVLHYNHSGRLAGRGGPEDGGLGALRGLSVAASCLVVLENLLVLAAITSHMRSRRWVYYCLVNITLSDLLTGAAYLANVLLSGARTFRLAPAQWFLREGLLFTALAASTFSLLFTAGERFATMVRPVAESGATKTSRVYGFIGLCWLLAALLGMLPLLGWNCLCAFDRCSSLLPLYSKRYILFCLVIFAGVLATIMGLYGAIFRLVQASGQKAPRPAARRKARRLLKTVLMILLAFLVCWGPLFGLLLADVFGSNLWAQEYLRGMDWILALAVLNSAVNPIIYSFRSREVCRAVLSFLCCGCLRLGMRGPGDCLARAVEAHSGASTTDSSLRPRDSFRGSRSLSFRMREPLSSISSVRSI
S1P4 antag – human S1P4 receptor antagonism. O95977. S1P4-expressing cells, antagonist mode, reporter read-out. inhibition, % at 4.98 µM. 220,000 tested, 0.26% active. AID 1510; in the data active means inhibition above about 29%;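 further: 0% = wells stimulated with agonist and 100% = vehicle wells without agonist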
zVAD death inh – L929 zVAD cell death inhibition | 220,000 tested, 0.38% active | viability rescue, % at 10 µM | AID 1377 | L929 zVAD necroptosis rescue, ATP luminescence, 24 h; with zVAD 60 µM;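 active means activation, scaled between plate controls, above about 75%, limit read from the data; inactive means activation under that limit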;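 further: 0% = zVAD with DMSO and 100% = DMSO alone without zVAD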
Dynein cargo inh – blocks dynein driven cargo transport along microtubules | 3617.4 mouse cells, GR-EGFP nuclear translocation imaging; test concentration mostly 20 µM; stimulated with dexamethasone, 1 µM; stronger effect = lower value | z-score, hits read low | 220,000 tested, 0.47% active;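 active means plate z-score of nuclear minus cytoplasmic receptor signal below a set negative limit, without overly bright fluorescence or cell loss, cut at about -3.5 in these data, passing the limit was not always enough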;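 further: z-score of nuclear minus cytoplasmic ring GR-EGFP intensity difference per well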
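medium = tetracycline-free induction medium containing charcoal-stripped FBS | also added = 1.0 µM final dexamethasone stimulus | schedule = 48 h induction, 1 h compound, 30 min dex at 37 °C | technique = fixed, Hoechst-stained cells imaged at 10x for EGFP | measure = GR-EGFP nuclear translocation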
Tb hexokinase – T. brucei hexokinase 1 inhibition; recombinant TbHK1, G6PDH-coupled NADH A340; 220,000 tested, 0.11% active; inhibition, % at 10 µM;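 active means inhibition of 50% or more in the single-dose primary screen; inactive means inhibition below 50%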
TNF necrop inh – inhibitors of TNF-alpha induced necroptosis in Jurkat FADD-/- cells | Jurkat FADD-/- TNF necroptosis rescue, ATP luminescence, 24 h; 0 = TNF only, 100 = no-TNF cells | 220,000 tested, 0.068% active | AID 463075 | activation (protection from cell death), % at 10 µM;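 active means activation, meaning protection from cell death, of at least 50% relative to plate controls; inactive means activation below 50%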;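 further: necroptosis triggered by 40 ng/mL TNF-alpha added together with compound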
zVAD necrop conf – confirmed blocker of zVAD induced death in L929 cells; L929 zVAD-induced necroptosis rescue, ATP luminescence, 24 h; AID 463117; shares compounds with zVAD death inh; 760 tested, 16% active; activation (protection from necroptosis), % at 10 µM;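 active means mean protection from necroptosis of at least 50% over duplicate tests; inactive means mean protection below 50%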;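 further: 0% = cells with zVAD alone and 100% = vehicle cells without zVAD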
Starred values were filed as active, the others as inactive; . = no result shown. A selection: hits, their analogues and other compounds. The true share with any hit is near 1.5%.

SMILES	S1P4 agonist	S1P4 antag	zVAD death inh	Dynein cargo inh	Tb hexokinase	TNF necrop inh	zVAD necrop conf
CC(=O)c1sc(Nc2ccccn2)nc1C	-3.1	-7.9	95.5*	-0.279	-75.1	-3.5	0.7
O=C(/C=C/c1cccs1)Nc1cccc(NC(=O)/C=C/c2cccs2)n1	0.1	-7.6	20.9	-0.454	-34.3	-1.0	.
COc1ccc2nc(NC(=O)Cc3cccs3)sc2c1	0.1	7.1	9.3	-1.49	-1.3	5.3	.
COc1ccc(NC(=O)Nc2nc3ccccc3s2)cc1	0.5	2.1	44.5	0.171	-7.1	5.8	.
O=C(CCc1ccccc1)N1CCN(c2ccc([N+](=O)[O-])cc2)CC1	-0.5	0.9	0.1	-0.487	-8.9	-0.7	.
Cc1ccc(/C=C/C(=O)Nc2nccs2)o1	-1.5	-22.3	78.9*	1.3	-60.5	16.3	5.6
O=C(/C=C/c1cccc(F)c1)Nc1nccs1	0.8	-19.0	87.8*	-0.682	-16.3	30.8	76.4*
Cc1ccc(/C=C/C(=O)Nc2ncc(C)s2)o1	0.2	-1.4	8.6	-0.414	-6.1	1.2	.
Cc1cc(C)c2c(N)c(C(=O)c3ccc(Cl)c(Cl)c3)sc2n1	2.4	-8.4	0.4	-0.531	4.8	-0.8	.
CN(C)S(=O)(=O)Oc1ccc(C(=O)Nc2cccc(C(F)(F)F)c2)cc1	0.3	-8.0	79.2*	0.121	-0.5	-3.8	3.3
Cc1ccc(S(=O)(=O)/N=C(\CN2CCOCC2)N2CCCC2)cc1	-0.3	11.2	0.1	-0.817	3.0	0.3	.
COc1cc(/C=N/Nc2nc3ccccc3[nH]2)cc(OC)c1O	0.2	-20.5	86.7*	-0.178	-37.1	15.9	2.9
O=C(C1=C[C@H](c2csc3ccccc23)C[C@H](OCc2ccc(CO)cc2)O1)N1CCN(Cc2ccc3c(c2)OCO3)CC1	-2.1	11.4	1.6	-0.846	-10.8	-3.0	.
CN(c1cccc(NC(=O)c2ccc(C(C)(C)C)cc2)c1)S(C)(=O)=O	-0.4	-6.5	77.2*	-0.163	-7.1	-1.9	36.3
N#Cc1cccc(NC(=O)COc2ccc(-n3ccnc3)cc2)c1	1.5	-2.8	77.3*	-0.35	6.5	-2.2	67.7*
CN(c1cccc(NC(=O)CSc2ccc(Cl)cc2)c1)S(C)(=O)=O	1.1	-9.2	75.3*	1.5	-3.8	-7.3	2.8
CC1(C)CC2(CCCN(CC(O)(c3ccccc3)c3ccccc3)C2)CCO1 (configuration not stated)	-1.0	15.1	-0.3	0.259	-8.3	1.7	.
CC(C)(C)c1cc(NC(=O)Nc2ccc(Br)cc2Cl)no1	-0.8	0.3	76.1*	-1.1	2.7	1.9	1.6
CCC(=O)Nc1nc2ccc3nc(C)sc3c2s1	0.8	16.5	84.0*	-1.01	-3.6	-0.3	31.4
COC(=O)CCc1c(C)[nH]c(C(=O)OCc2ccccc2)c1C	0.7	7.8	76.5*	0.0333	6.7	-1.4	1.0
CC(C)(C)C1CCc2nc(NC(=O)Cc3cn4ccsc4n3)sc2C1 (configuration not stated)	-0.3	-2.2	76.1*	-0.083	2.7	3.6	23.3
Cc1csc(NC(=O)CSc2nsc(SCC(=O)Nc3nc(C)cs3)c2C#N)n1	2.2	-0.4	75.5*	-0.319	3.4	-6.7	53.4*
CCOC(=O)C1CCN(CCC(=O)Nc2ccc(F)cc2)CC1	-1.7	7.7	-0.1	0.133	-1.0	1.7	.
C/C(=N\n1cnnc1)c1ccccc1	1.9	-5.0	1.8	0.471	2.0	0.6	.
O=C(CN1CCCC1)Nc1ccc2c(c1)CCC2	-1.8	-8.6	3.2	0.151	2.8	1.3	.
SMILES	S1P4 agonist	S1P4 antag	zVAD death inh	Dynein cargo inh	Tb hexokinase	TNF necrop inh	zVAD necrop conf
Cc1ccc(/C=C2\SC(=S)N(CC(=O)Nc3ncc(Cc4ccccc4Cl)s3)C2=O)cc1	0.2	-4.5	0.1	-0.263	-6.9	-3.0	.
O=C(/C=C/c1cccs1)Nc1nccs1	0.5	-6.5	79.3*	-1.64	-23.8	11.4	1.0
Cc1ccc(CN2CCN(/N=C/c3ccc(C)s3)CC2)c(C)c1	0.6	-16.3	-0.1	-0.361	-1.1	1.4	.
CS(=O)(=O)Nc1cccc2cccnc12	1.5	-5.9	0.4	-0.0373	8.5	-1.1	.
CCOC(=O)C1(Cc2ccccc2Cl)CCN(C(=O)CCn2ccnc2C)CC1	1.0	-34.0	-1.6	1.43	8.3	0.0	.
O=C(NC1CCCCCCC1)c1cc(COc2ccc3ncccc3c2)on1	2.5	-32.6	76.4*	0.211	2.0	-6.3	-0.4
c1cncc(-c2nc(NCCCn3ccnc3)c3ccccc3n2)c1	0.2	-0.3	75.1*	-0.887	-8.6	1.1	32.4
CCC(=O)NCc1c(C)c(C)n(Cc2ccccc2)c1-n1cccc1	1.7	-21.1	-2.1	0.622	-6.3	0.0	.
CC(Cc1ccccc1)NC(=O)c1cc([N+](=O)[O-])ccc1Cl (configuration not stated)	0.2	5.1	0.9	1.25	1.5	2.6	.
CCCN(C(=O)C(=O)Nc1ccc2nc3n(c(=O)c2c1)CCCCC3)c1ccc(OCC)cc1	-0.8	5.9	1.1	-0.961	-4.9	-4.9	.
Clc1ccc2c(c1)C(N1CCNCC1)Cc1ccccc1S2 (configuration not stated)	-0.3	7.9	-3.2	-4.5	3.6	-18.2	.
Cc1[nH]c2c(ccc3cccnc32)c1C	0.4	-6.9	77.9*	0.0161	-13.4	12.2	9.7
CC(C)(C)c1ccc2c(c1)OC(C(=O)N/N=C/c1ccc([N+](=O)[O-])o1)CO2 (configuration not stated)	0.5	-6.5	2.5	-1.23	-13.6	-10.8	.
CCCN1C(=O)/C(=C/c2ccc(C)s2)NC1=S	0.6	3.1	91.7*	0.00586	3.8	29.8	86.5*
CCn1c2ccccc2c(=O)c2ccccc21	10.0	-4.4	79.6*	0.714	10.6	0.4	2.3
O=C(NCc1ccc2c(c1)CCO2)Nc1ccccc1	0.6	3.4	2.0	0.197	-7.7	4.7	.
CCn1c2ccccc2c2cc([N+](=O)[O-])ccc21	-0.4	-3.2	2.1	-0.641	-0.4	-0.2	.
COc1cc([N+](=O)[O-])ccc1NC(=O)COC(=O)c1ccc(NC(N)=O)cc1	-0.6	8.7	78.4*	0.121	-10.9	2.6	38.7
Cn1c(=O)c2[nH]c(N3CCN(c4ccccn4)CC3)nc2n(C)c1=O	0.8	-9.7	75.0*	-0.487	-2.2	2.8	2.4
CCc1cccc(CC)c1NC(=S)N(CCN(C)C)C(C)c1cccnc1 (configuration not stated)	0.0	-2.5	1.9	1.32	2.9	0.4	.
COc1cc(/C=N/Nc2nc3ccccc3[nH]c2=O)ccc1O	0.3	2.5	78.5*	-1.78	-24.6	-2.5	14.8
C#CCOCCOCCOCCNc1nc(N2CCN(C(=O)[C@H](Cc3cc4ccccc4[nH]3)n3cc([C@@H](N)Cc4ccc(O)cc4)nn3)CC2)nc(N2CCN(C(=O)[C@H](Cc3cc4ccccc4[nH]3)n3cc([C@@H](N)CC(C)C)nn3)CC2)n1	.	.	-0.1	-0.496	29.0	9.0	.
